# From PubChem BioAssay
# Most compounds without a hit are left out; they make up all but 1.7% or so of the library.
# STEP block: STEP (human) phosphatase inhibition; P54829; recombinant STEP, OMFP fluorogenic substrate, fluorescence; inhibition, % at 20 µM; 360,000 tested, 0.25% active;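 active means inhibition at 20 µM, scaled per plate between control wells, above about 37%, limit read from the data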;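 further: 0% = DMSO with enzyme and substrate and 100% = substrate only without enzyme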
# Target sequence (P54829 whole entry, looked up): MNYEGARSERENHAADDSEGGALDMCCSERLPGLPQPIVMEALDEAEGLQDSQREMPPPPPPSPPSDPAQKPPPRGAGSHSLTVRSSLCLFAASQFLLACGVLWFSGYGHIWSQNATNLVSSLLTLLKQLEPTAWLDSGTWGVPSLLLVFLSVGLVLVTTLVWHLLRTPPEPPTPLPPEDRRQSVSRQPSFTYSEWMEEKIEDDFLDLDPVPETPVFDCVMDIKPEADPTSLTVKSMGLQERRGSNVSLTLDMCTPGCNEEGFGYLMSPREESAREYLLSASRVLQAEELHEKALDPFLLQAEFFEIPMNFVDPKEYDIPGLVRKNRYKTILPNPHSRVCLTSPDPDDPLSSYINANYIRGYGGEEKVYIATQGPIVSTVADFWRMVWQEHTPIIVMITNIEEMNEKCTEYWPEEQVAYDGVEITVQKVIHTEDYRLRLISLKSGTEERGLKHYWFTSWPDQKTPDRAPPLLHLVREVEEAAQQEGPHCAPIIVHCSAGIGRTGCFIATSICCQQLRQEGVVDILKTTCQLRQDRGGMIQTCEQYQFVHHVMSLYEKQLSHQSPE
#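 Test system: STEP tyrosine phosphatase / Reagent: OMFP at 25 µM / Doses: 20 µM, 1% DMSO / Read-out: percent inhibition scaled to no-enzyme and uninhibited-enzyme controls, plate-pattern corrected / Detection: FITC-channel fluorescence of OMFP product / Medium: Bis-Tris buffer pH 6.0, 2.5 mM DTT, 0.005% Tween 20 / Schedule: 20 min at room temperature, dark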
# Scp1 inh: inhibitors of human Scp-1 phosphatase. Q9GZU7. Recombinant Scp1, phosphopeptide, malachite green phosphate absorbance. inhibition, % at 20 µM. 340,000 tested, 0.88% active. AID 493091;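 active means inhibition above about 50% at 20 µM, limit read from the data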;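 further: plate controls were DMSO wells with enzyme for no effect and wells lacking enzyme for full effect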
#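 Incubation: 45 min enzyme reaction at room temperature / System: truncated SCP-1 phosphatase (76-261aa) / Reagent: Phospho 17-mer peptide substrate / Buffer or medium: Acidic Tris acetate buffer with magnesium and detergent / Signal: absorbance at 630 nm / Doses: one concentration, 20 µM, with 1.0% DMSO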
# LMPTP block: LMPTP (human) inhibition; P24666; recombinant LMPTP-A, OMFP fluorogenic substrate, fluorescence intensity; inhibition, % at 20 µM; 360,000 tested, 0.22% active;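 active means compounds that cut the enzyme signal by at least half of the control window in the single-dose screen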;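 further: plate controls were DMSO wells with enzyme plus substrate for no effect and substrate without enzyme for full effect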
# Target sequence (P24666 whole entry, looked up): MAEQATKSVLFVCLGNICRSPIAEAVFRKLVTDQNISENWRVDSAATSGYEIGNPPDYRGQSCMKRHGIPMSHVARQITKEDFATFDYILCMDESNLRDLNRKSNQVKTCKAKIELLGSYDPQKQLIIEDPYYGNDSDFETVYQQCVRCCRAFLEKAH
#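 Test system – LMPTP-A enzyme · Amount – LMPTP-A at 0.625 nM final in the reaction · Buffer or medium – Bis-Tris pH 6.0, DTT, detergent · Reagent – OMFP 400 µM · Doses – single 20 µM dose · Schedule – reaction 50 min, room temperature, dark · Detection – fluorescence intensity of OMFP turnover product · Evaluation – percent inhibition versus substrate-only and uninhibited controls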
# DNMT1 inh: blocks human DNA methyltransferase DNMT1; inhibition (reported as % activation of signal), % at 10 µM; 360,000 tested, 0.83% active; P26358; AID 588458; DNMT1 molecular beacon, Hinp1I cleavage, fluorescence; in the data active means inhibition above about 50%
# SUMO1-SIM PPI: modulators of human SUMO1-mediated protein-protein interactions. P63165. SUMO1 binding to a labelled peptide, TR-FRET, 1 h. inhibition, % at 20 µM. 360,000 tested, 0.33% active; in the data active means inhibition above about 37%
# Scp1 confirm: Scp-1 (human) inhibition, single-dose confirmed | shares compounds with Scp1 inh | recombinant SCP-1 catalytic domain, phosphate release, malachite green absorbance | 2,500 tested, 61% active | inhibition, % at 20 µM;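 further: plate controls were DMSO with enzyme for no effect and buffer wells lacking enzyme for full effect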
# MG interference: counter-screen for Scp-1 inhibitors: colorimetric interference. 2,500 tested, under 10 active. Colorimetric interference counterscreen, malachite green absorbance 630 nm. shares compounds with Scp1 inh. apparent inhibition (interference), % at 20 µM;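 further: compounds added after enzyme reaction finished so only phosphate colour detection is probed; plate controls were DMSO wells with completed Scp-1 reaction for no effect and substrate wells lacking enzyme for full effect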
# Scp-1 Tm shift: binds human Scp-1, shifting its melting temperature; shares compounds with Scp1 inh; Recombinant SCP1, Sypro Orange thermal shift Tm; thermal shift relative to vanadate control, % at 40 µM; 1,500 tested, 25% active; AID 540329;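 active means substances whose mean melting-temperature shift, as a percentage of the reference inhibitor's shift, reaches about 5.3%, limit read from the data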;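 further: 0% = Tm of DMSO wells and 100% = Tm with sodium orthovanadate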
# Starred values were filed as active, the others as inactive; . = no result given.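 How the source made its calls, unless noted: active means inhibition of at least 30% at 20 µM; inactive means the rest.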
SMILES,STEP block,Scp1 inh,LMPTP block,DNMT1 inh,SUMO1-SIM PPI,Scp1 confirm,MG interference,Scp-1 Tm shift
Cc1ccc(C(=O)O)cc1NC(=S)NC(=O)c1ccc(COc2ccccc2)cc1,9.2,50.3*,2.4,2.7,-2.9,36.8*,-26.2,-8.1
COCCNc1nc(Oc2ccc(CC(=O)OC)cc2)c2sc(-c3ccccc3)cc2n1,-2.3,.,4.0,-28.0,0.2,.,.,.
Clc1ccc(C=NN2CCCCCC2)c(Cl)c1,-1.0,66.7*,0.6,2.6,1.6,-13.9,-19.5,.
Cc1cc(C(=O)O)ccc1-c1ccc(/C=C2\NC(=O)N(Cc3ccccc3Cl)C2=O)o1,2.1,64.9*,2.9,63.8*,18.7,74.6*,-0.2,9.3*
C1CCc2c(c(N3CCOCC3)nc3sc4c(N5CCOCC5)nnnc4c23)C1,-2.7,-8.9,-1.8,0.6,6.5,.,.,.
C=CCn1c(N)cc(=O)nc1SC(C)C(=O)Nc1cccc2ccccc12 (centres undefined),0.7,-17.6,-0.2,-5.0,-6.1,-19.4,-18.6,.
COc1cccc(C2c3c(-c4ccccc4)n[nH]c3C(=O)N2c2ccc(C(=O)O)cc2)c1 (centres undefined),3.2,53.2*,-1.0,2.0,9.8,51.6*,-20.8,23.9*
COc1cccc(CC(NC(C)=O)C(=O)NC2CCN(c3nc(C)cc(C)c3C#N)CC2)c1OC (centres undefined),-3.7,7.7,0.4,-5.1,-1.4,.,.,.
CCOC(=O)[C@@H]1[C@H]2COc3cc(OC)ccc3[C@@H]2N2C(=O)N(c3ccc(Br)cc3)C(=O)[C@]12C,1.2,52.9*,2.8,0.6,1.4,-23.8,-12.8,.
Cc1c(/C(O)=C2/C(=O)C(=O)N(CCN3CCOCC3)C2c2cccnc2)cnn1-c1ccccc1 (centres undefined),-6.0,-3.1,-3.6,-0.3,-5.6,.,.,.
c1cncc(CN=C2Nc3ccccc3CS2)c1,0.5,68.8*,-0.2,2.6,3.2,-12.3,-12.3,.
CN(C(=S)NC(=O)C12CC3CC(CC(C3)C1)C2)c1ccc(O)cc1,0.9,-8.6,4.1,-6.5,1.2,.,.,.
Cc1[nH]n(-c2ccccc2)c(=O)c1N=Nc1cccc([N+](=O)[O-])c1,0.6,10.5,2.6,-6.0,-18.4,.,.,.
Cn1c2c(c(=O)c3ccccc31)CCCC2,-0.4,-1.8,-1.7,4.5,4.1,.,.,.
O=c1c(Cl)c(Cl)cnn1-c1ccccc1,2.8,-4.0,-1.0,5.7,-9.2,.,.,.
O=C(O)Cc1ccc(N=Nc2c(O)c(C(=O)O)cc3ccccc23)cc1,9.8,50.3*,45.2,61.0*,22.5,72.6*,-5.2,27.9*
Cc1ccc(NC(=O)COCC(=O)Nc2ccc(C)cc2)cc1,-0.5,3.6,-0.4,2.7,1.7,.,.,.
CCN(CC)CCNC(=O)c1ccc(NC(=O)c2cc(-c3ccco3)nc3ccccc23)cc1,0.7,15.3,4.7,19.9,-19.4,.,.,.
O=C(NC1CC1)c1ccc2sc([C@@H]3O[C@H](CO)[C@H](O)[C@H](O)[C@H]3O)nc2c1,0.1,.,-2.2,6.2,-2.9,.,.,.
O=C(O)c1cccc2c1C(=O)N(c1ccc3c(c1)Cc1ccccc1-3)C2=O,4.5,64.4*,-1.1,1.5,-21.1,60.2*,-17.0,-13.8
FC(F)(F)c1ccccc1Cc1c(C2CCCCC2)nc2c3ccccc3ccn12,-0.3,.,3.7,0.6,5.7,.,.,.
CCCc1c(C(=O)N/N=C/c2ccc(C)s2)nnn1-c1nonc1N,12.3,60.9*,29.0,25.3,-2.2,26.5,-6.5,.
COc1cc(/C=C2\C(=O)N(CCC#N)N=C2C)ccc1OCC(=O)Nc1ccccc1,4.5,-11.1,-1.6,-8.9,11.7,.,.,.
Cn1ccsc1=NC(=O)c1ccc(=O)[nH]c1,-0.9,94.0*,-0.3,1.5,1.5,-19.4,-16.4,.
CNC(=S)N/N=C1\C(=O)c2cccc3cccc1c23,0.7,-4.8,2.2,-7.3,-11.4,.,.,.
SMILES,STEP block,Scp1 inh,LMPTP block,DNMT1 inh,SUMO1-SIM PPI,Scp1 confirm,MG interference,Scp-1 Tm shift
CCOc1cc(/C=C2\SC(=O)N(CC(=O)Nc3ccccc3F)C2=O)cc([N+](=O)[O-])c1O,3.6,85.2*,1.8,-0.4,-24.5,62.0*,-6.5,20.8*
O=C(COc1ccc(-n2cnnn2)cc1)Nc1cccc(Cl)c1Cl,11.1,69.0*,21.5,49.1,6.5,67.5*,-11.2,-17.4
Clc1ccc(Sc2oc(/C=N/n3cnnc3)cc2Br)cc1,0.1,98.1*,-0.3,1.6,-11.8,-15.4,-15.3,.
Cc1cc(C)n2nc(C(=O)OCC(=O)c3cc(C)n(C)c3C)nc2n1,1.4,52.3*,0.8,26.4,-0.1,57.9*,-14.7,-2.2
CCN(CC)S(=O)(=O)c1ccc(S(=O)(=O)NCc2cccs2)cc1,0.0,5.9,0.0,0.7,-0.7,.,.,.
CC(C)CN(C(=O)CN1C(=O)NC2(CCc3ccccc32)C1=O)C1CCS(=O)(=O)C1 (centres undefined),-3.4,-7.3,-1.0,0.3,-1.3,.,.,.
O=C1OC(/C=C/c2ccccc2)=NC/1=C/C=C/c1ccccc1,7.2,69.8*,-1.5,13.0,-9.7,13.1,-3.2,.
COc1ccc(CN(C)CC(=O)N(C)CC(=O)Nc2ccccc2Br)cc1F,1.1,-5.2,-0.8,-0.9,3.1,.,.,.
Cc1cccc(C)c1NC(=O)CN1C(=O)CCSc2ccc(S(=O)(=O)N3CCCC3)cc21,1.0,-4.7,0.7,-2.6,-0.5,.,.,.
O=C(CN1C(=O)N/C(=C\c2ccccc2OCc2ccc(C(=O)O)cc2)C1=O)Nc1ccc(F)cc1,7.1,70.3*,1.2,-2.2,-17.5,65.4*,-19.7,-3.2
CC(C)NC(=O)C1(C)CN(S(C)(=O)=O)CC(=O)N1Cc1cccc(F)c1 (centres undefined),.,.,-0.6,.,-0.1,.,.,.
Cc1ccc(C)c(NC(=O)CSc2ncnc3nc[nH]c23)c1,-0.2,58.0*,0.1,1.1,-1.7,-19.1,-16.4,.
Clc1cc(CSc2ccccc2)nc(-c2ccccc2)n1,2.8,61.4*,2.6,-1.3,1.6,35.7*,-20.8,-27.0
Cc1cccc(C)c1OCC(=O)Nc1cccc(-c2nnc(-c3ccccc3)o2)c1,2.9,-8.2,1.0,-5.1,2.6,.,.,.
COc1cc(/C=N/N=C(N)N)ccc1OCc1ccc(Cl)cc1,7.4,-1.4,1.8,-3.3,-13.0,.,.,.
